From ChEMBL document CHEMBL1157349, “2-Substituted piperazine-derived imidazole carboxamides as potent and selective CCK1R agonists for the treatment of obesity” (Bioorg Med Chem Lett, 2008)

Assays:
[1] = target: T1, Cholecystokinin receptor type A (Homo sapiens) (UniProt P32238); assay: Agonist activity at human CCK1 receptor relative to cholecystokinin 8; assay type: functional
T1 sequence (whole entry): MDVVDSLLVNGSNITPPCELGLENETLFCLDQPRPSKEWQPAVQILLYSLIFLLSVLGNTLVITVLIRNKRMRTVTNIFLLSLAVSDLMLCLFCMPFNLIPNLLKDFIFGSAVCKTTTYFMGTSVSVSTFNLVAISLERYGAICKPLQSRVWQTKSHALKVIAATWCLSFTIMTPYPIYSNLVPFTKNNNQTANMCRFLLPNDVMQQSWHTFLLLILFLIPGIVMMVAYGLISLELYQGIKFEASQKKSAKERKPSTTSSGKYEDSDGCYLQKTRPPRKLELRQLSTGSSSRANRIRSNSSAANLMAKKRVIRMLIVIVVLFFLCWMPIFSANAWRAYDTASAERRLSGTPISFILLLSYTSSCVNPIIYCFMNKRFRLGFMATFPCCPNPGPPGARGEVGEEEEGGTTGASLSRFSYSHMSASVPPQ

[2] = target: T2, Cholecystokinin receptor type A (Homo sapiens, UniProt P32238); assay: Inhibition of human CCK1 receptor
T2 sequence (P32238 whole entry): T1 sequence (whole entry)

Mus musculus [3] = assay: Suppression of 18 hrs overnight food intake in mouse at 3 mg/kg, po relative to control; assay type: functional
Summary of the method: (§1)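 Lean mice were dosed orally in 10% Tw80 in water. Overnight food intake was measured and expressed relative to vehicle-dosed mice.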

[4] = target: T3, Cholecystokinin receptor type A (Mus musculus, UniProt O08786); assay: Agonist activity at mouse CCK1 receptor; assay type: functional
T3 sequence (O08786 whole entry): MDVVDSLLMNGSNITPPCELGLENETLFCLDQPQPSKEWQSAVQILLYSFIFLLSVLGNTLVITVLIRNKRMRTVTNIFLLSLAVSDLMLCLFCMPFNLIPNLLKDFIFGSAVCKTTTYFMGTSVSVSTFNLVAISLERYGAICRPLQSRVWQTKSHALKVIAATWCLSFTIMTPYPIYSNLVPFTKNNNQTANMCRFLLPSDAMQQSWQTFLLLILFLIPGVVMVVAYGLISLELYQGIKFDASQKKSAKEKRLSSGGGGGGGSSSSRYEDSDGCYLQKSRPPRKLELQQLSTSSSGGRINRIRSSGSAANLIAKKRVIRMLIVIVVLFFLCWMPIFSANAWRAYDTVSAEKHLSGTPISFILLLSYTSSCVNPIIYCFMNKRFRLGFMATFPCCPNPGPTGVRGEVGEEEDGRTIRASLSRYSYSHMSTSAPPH
Summary of the method: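 Mouse CCK1 receptor agonism measured in a CCK_IP3 functional assay in K1 cells. Values are means of ≥3 experiments, with standard deviations <75% of the average.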

[5] = target: T2, Cholecystokinin receptor type A; assay: Agonist activity at human CCK1 receptor; assay type: functional
Summary of the method: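 Human CCK1 receptor agonism measured in a CCK_IP3 functional assay with NFAT read-out. Values are means of ≥3 experiments, with standard deviations <75% of the average.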

[6] = target: T4, Cholecystokinin receptor type A (Mus musculus) (UniProt O08786); assay: Agonist activity at mouse CCK1 receptor relative to cholecystokinin 8; assay type: functional
T4 sequence (whole entry): T3 sequence (O08786 whole entry)

Mus musculus [7] = assay: AUC in mouse at 10 mg/kg, po; assay type: ADME, organism-based, Plasma; set-up: dose 10 mg/kg, route oral; conditions: in vivo
[8] = Tmax in mouse at 1 mg/kg, iv and 10 mg/kg, po; assay type: ADME, organism-based; conditions: in vivo
Mus musculus [9] = assay: Suppression of 18 hrs overnight food intake in mouse at 0.3 mg/kg, po relative to control; assay type: functional; summary of the method: as §1
Mus musculus [10] = species: Mus musculus; assay: Gastrointestinal toxicity in CCK1 receptor deficient mouse; assay type: organism-based; conditions: in vivo
[11] = Cmax in mouse at 10 mg/kg, po; assay type: ADME, organism-based; set-up: dose 10 mg/kg, route oral; conditions: in vivo
Mus musculus [12] = assay: Suppression of 48 hrs overnight food intake in wild type mouse at 3 mg/kg, po relative to control; assay type: functional
Summary of the method: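 Wild-type and CCK1R^-/- mice received an oral dose of 3 mpk. Food intake was measured at 18 h and 48 h and compared with vehicle.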

Mus musculus [13] = species: Mus musculus; assay: Gastrointestinal toxicity in wild type mouse; assay type: organism-based; conditions: in vivo
[14] = Volume of distribution in mouse at 1 mg/kg, iv and 10 mg/kg, po; assay type: ADME, organism-based; conditions: in vivo
Mus musculus [15] = assay: Oral bioavailability in mouse at 10 mg/kg; assay type: ADME, organism-based; conditions: in vivo
[16] = Half life in mouse at 1 mg/kg, iv and 10 mg/kg, po; assay type: ADME, organism-based; conditions: in vivo

Structure (SMILES) | Activity [1] | IC50 [2] | EC50 [5] | other results
CCOc1cccc(-n2cc(C(=O)N3CCN(c4cc(C(=O)O)c5ccccc5c4)C[C@H]3CNC(C)=O)nc2-c2ccc(C)cc2F)c1 | 70% | 0.058 nM | 0.033 nM | Activity (Mus musculus [3]): 18%; EC50 [4]: 0.13 nM; Activity [6]: 77%
CCOc1cccc(-n2cc(C(=O)N3CCN(c4cc(C(=O)O)c5ccccc5c4)C[C@H]3CNS(C)(=O)=O)nc2-c2ccc(C)cc2F)c1 | 97% | 0.067 nM | 0.1 nM | –
CCOc1cccc(-n2cc(C(=O)N3CCN(c4cnc5ccccc5c4)C[C@H]3CNC(C)=O)nc2-c2ccc(C)cc2)c1 | 104% | 0.39 nM | 0.097 nM | –
CCOc1cccc(-n2cc(C(=O)N3CCN(c4cnc5ccccc5c4)C[C@@H]3COC(C)=O)nc2-c2ccc(C)cc2)c1 | 104% | 0.24 nM | 0.25 nM | –
CCOc1cccc(-n2cc(C(=O)N3CCN(c4cnc5ccccc5c4)C[C@H]3COC(C)=O)nc2-c2ccc(C)cc2)c1 | 118% | 0.47 nM | 0.77 nM | –
CCOc1cccc(-n2cc(C(=O)N3CCN(c4cc(C(=O)O)c5ccccc5c4)C[C@@H]3CNC(=O)NC)nc2-c2ccc(C)cc2)c1 | 74% | 0.08 nM | 0.13 nM | –
CCOc1cccc(-n2cc(C(=O)N3CCN(c4cc(C(=O)O)c5ccccc5c4)C[C@@H]3COCC(=O)O)nc2-c2ccc(C)cc2)c1 | 85% | 0.14 nM | 0.097 nM | –
CCOc1cccc(-n2cc(C(=O)N3CCN(c4cc(C(=O)O)c5ccccc5c4)CC3)nc2-c2ccc(C)cc2F)c1 | – | 0.04 nM | 0.055 nM | AUC (Mus musculus [7]): 0.61 µM·h; Tmax [8]: 0.6 h; Activity (Mus musculus [3]): 86%; Activity (Mus musculus [9]): 13%; Activity [6]: 56%
CCOc1cccc(-n2cc(C(=O)N3CCN(c4cnc5ccccc5c4)C[C@@H]3C(=O)NC(C)C)nc2-c2ccc(C)cc2)c1 | 87% | 0.21 nM | 0.18 nM | –
CCOc1cccc(-n2cc(C(=O)N3CCN(c4cc(C(=O)O)c5ccccc5c4)C[C@@H]3CNS(C)(=O)=O)nc2-c2ccc(C)cc2)c1 | 72% | 0.12 nM | 0.095 nM | –
CCOc1cccc(-n2cc(C(=O)N3CCN(c4cnc5ccccc5c4)C[C@@H]3CNC(=O)NC)nc2-c2ccc(C)cc2)c1 | 70% | 0.56 nM | 0.16 nM | –
CCOc1cccc(-n2cc(C(=O)N3CCN(c4cc(C(=O)O)c5ccccc5c4)C[C@@H]3C(=O)NC(C)C)nc2-c2ccc(C)cc2)c1 | 94% | 0.11 nM | 0.082 nM | –
CCOc1cccc(-n2cc(C(=O)N3CCN(c4cc(C(=O)O)c5ccccc5c4)C[C@H]3COCC(=O)O)nc2-c2ccc(C)cc2F)c1 | 106% | 0.041 nM | 0.034 nM | –
CCOc1cccc(-n2cc(C(=O)N3CCN(c4cc(C(=O)O)c5ccccc5c4)C[C@@H]3CNC(C)=O)nc2-c2ccc(C)cc2)c1 | 67% | 0.08 nM | 0.04 nM | –
CCOc1cccc(-n2cc(C(=O)N3CCN(c4cc(C(=O)O)c5ccccc5c4)C[C@H]3C(=O)NC(C)C)nc2-c2ccc(C)cc2F)c1 | 94% | 0.01 nM | 0.071 nM | Activity (Mus musculus [10]): Non-toxic; AUC (Mus musculus [7]): 0.1 µM·h; Cmax [11]: 180 nM; Activity (Mus musculus [12]): 85%; Activity (Mus musculus [13]): Toxic; Tmax [8]: 8 h; Activity (Mus musculus [3]): 92%; Vd [14]: 0.42 L/kg; EC50 [4]: 0.034 nM; Activity (Mus musculus [9]): 32%; F (Mus musculus [15]): 4%; Activity [6]: 94%; half-life [16]: 2.3 h
CCOc1cccc(-n2cc(C(=O)N3CCN(c4cnc5ccccc5c4)C[C@@H]3CNC(C)=O)nc2-c2ccc(C)cc2)c1 | 91% | 0.25 nM | 0.1 nM | –
CCOc1cccc(-n2cc(C(=O)N3CCN(c4cnc5ccccc5c4)C[C@H]3C(=O)NCC(=O)O)nc2-c2ccc(C)cc2)c1 | 82% | 0.018 nM | 0.089 nM | EC50 [4]: 0.11 nM; Activity [6]: 99%
CCOc1cccc(-n2cc(C(=O)N3CCN(c4cnc5ccccc5c4)C[C@H]3COCC(=O)O)nc2-c2ccc(C)cc2)c1 | 93% | 0.052 nM | 0.065 nM | –
CCOc1cccc(-n2cc(C(=O)N3CCN(c4cnc5ccccc5c4)C[C@H]3C(=O)NC(C)C)nc2-c2ccc(C)cc2)c1 | 102% | 0.24 nM | 0.14 nM | –
CCOc1cccc(-n2cc(C(=O)N3CCN(c4cc(C(=O)O)c5ccccc5c4)CC3)nc2-c2ccc(C)cc2)c1 | – | – | – | AUC (Mus musculus [7]): 0.39 µM·h; Tmax [8]: 6.7 h; Activity (Mus musculus [3]): 82%; Activity (Mus musculus [9]): 18%; Activity [6]: 103%
CCOc1cccc(-n2cc(C(=O)N3CCN(c4cc(C(=O)O)c5ccccc5c4)C[C@H]3C(=O)NC(C)C)nc2-c2ccc(C)cc2)c1 | 103% | 0.016 nM | 0.053 nM | AUC (Mus musculus [7]): 0.15 µM·h; Cmax [11]: 180 nM; Tmax [8]: 5.5 h; Activity (Mus musculus [3]): 45%; Vd [14]: 3.7 L/kg; EC50 [4]: 0.11 nM; Activity (Mus musculus [9]): 19%; F (Mus musculus [15]): 11%; Activity [6]: 110%; half-life [16]: 2.5 h
CCOc1cccc(-n2cc(C(=O)N3CCN(c4cnc5ccccc5c4)C[C@@H]3COCC(=O)O)nc2-c2ccc(C)cc2)c1 | 96% | 0.039 nM | 0.097 nM | EC50 [4]: 0.5 nM; Activity [6]: 84%
CCOc1cccc(-n2cc(C(=O)N3CCN(c4cnc5ccccc5c4)C[C@H]3CNS(C)(=O)=O)nc2-c2ccc(C)cc2)c1 | 117% | 0.73 nM | 0.46 nM | –
CCOc1cccc(-n2cc(C(=O)N3CCN(c4cc(C(=O)O)c5ccccc5c4)C[C@H]3CNC(=O)NC)nc2-c2ccc(C)cc2F)c1 | 90% | 0.097 nM | 0.074 nM | –
CCOc1cccc(-n2cc(C(=O)N3CCN(c4cnc5ccccc5c4)C[C@@H]3CNS(C)(=O)=O)nc2-c2ccc(C)cc2)c1 | 100% | 0.43 nM | 0.21 nM | –
